Source: ChEMBL document CHEMBL3244020, “Trichloroacetamidines, a new class of positive inotropic agents” (J Med Chem, 1978)
Active and inactive are the calls of the source. No cut-off for these calls is given here.

Tests used:
[1] = Inhibition of calf heart Na+-K+ dependent ATPase after 10 to 20 mins; parameters: species or system Bos taurus; settings: read-out: I50
Summary of the method: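 Partially purified membrane ATPase from calf heart or guinea pig renal cortex. Reaction started by final addition of enzyme. Incubated at 37 °C under air, with aliquots taken at 10 and 20 min. Liberated phosphate measured by the Lowry–Lopez method. I50 came from log inhibitor vs percent inhibition lines, at least three points. This was done only where acute inhibition was >50% at 1 × 10⁻³ M.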

Felis catus [2] = species: Felis catus; assay: Positive inotropic activity in heart papillary muscle isolated from reserpine-treated cat assessed as increase in contractile force at 10 ug/mL measured for 5 to 30 mins; type: functional, tissue-based; settings: Muscle tissue
Summary of the method: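 Cats pretreated with reserpine 0.5 mg/kg ip before papillary muscle isolation. Right-ventricular muscles kept in Krebs–Henseleit at 37 °C, stimulated at 1/s, and force recorded at 5–30 min after compound addition.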

Felis catus [3] = species: Felis catus; assay: Positive inotropic activity in cat heart papillary muscle assessed as increase in contractile force at 1.7 ug/mL measured up to 45 mins; type: functional, tissue-based; settings: Muscle tissue
Summary of the method: (§1)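 Electrically paced (1/s) right-ventricular cat papillary muscles in Krebs–Henseleit solution at 37 °C. Compound added after force declined to 25–30% of original following about 90 min equilibration. Contractile force followed over time to peak and to end of action. Values are the average of four experiments.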

Canis familiaris [4] = assay: Positive inotropic activity in Beagle dog assessed as increase in left ventricular contractile force at 1.25 mg/kg, iv measured after 1 hr; type: functional, organism-based; parameters: dose 1.25 mg/kg; settings: Canis lupus familiaris, Heart left ventricle
Canis familiaris [5] = assay: Toxicity in Beagle dog assessed as reduction in mean arterial pressure at 5 mg/kg, iv; type: organism-based, Canis lupus familiaris, Artery; parameters: dose 5 mg/kg, route intravenous; settings: in vivo
[6] = Dissociation constant, pKa of the compound; type: physicochemical
Summary of the method: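 pKa determined in water or in 30% EtOH–70% H2O, depending on compound.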

Canis familiaris [7] = assay: Toxicity in Beagle dog assessed as effect on mean arterial pressure at 1.25 mg/kg, iv; type: organism-based, Canis lupus familiaris, Artery; parameters: dose 1.25 mg/kg, route intravenous; settings: in vivo
[8] = Positive inotropic activity in cat heart papillary muscle assessed as increase in contractile force at 2.5 ug/mL measured for 5 to 30 mins; type: functional, Felis catus, Muscle tissue
Summary of the method: (§2)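 Right-ventricular cat papillary muscles in Krebs–Henseleit at 37 °C, field-stimulated at 1/s (4–10 ms, 6–10 V). Muscles equilibrated about 90 min, until force fell to 25–30% of original. Compound added and force recorded at 5, 10, 20 and 30 min, followed by ouabain 0.5 μg/mL. Positives were retested on three more preparations at ≥3 concentrations. Scored as mg increase in contractile force.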

[9] = Inhibition of calf heart Na+-K+ dependent ATPase preincubated for 30 mins measured after 10 to 20 mins; parameters: species or system Bos taurus; settings: read-out: I50
Summary of the method: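 Partially purified membrane ATPase from calf heart or guinea pig renal cortex. Inhibitor plus enzyme were preincubated 30 min at 10× final concentrations, then added to the otherwise complete assay system. Incubated at 37 °C under air, with aliquots taken at 10 and 20 min. Liberated phosphate measured by the Lowry–Lopez method. I50 came from log inhibitor vs percent inhibition lines, at least three points.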

Canis familiaris [10] = assay: Positive inotropic activity in Beagle dog assessed as increase in left ventricular dp/dt maximum at 1.25 mg/kg, iv; type: functional, organism-based; parameters: dose 1.25 mg/kg; settings: Canis lupus familiaris, Heart left ventricle
[11] = Positive inotropic activity in cat heart papillary muscle assessed as increase in contractile force at 0.156 ug/mL measured for 5 to 30 mins; type: functional, Felis catus, Muscle tissue
Summary of the method: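 Right-ventricular cat papillary muscles in Krebs–Henseleit solution at 37 °C, paced at 1/s (4–10 ms, 6–10 V square waves). Equilibrated about 90 min; compound added once force had fallen to 25–30% of original (1.5–2 h). Force recorded 5, 10, 20 and 30 min after addition, then ouabain 0.5 μg/mL added. Increase over 20% scored positive. Actives retested on three further preparations at ≥3 concentrations.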

[12] = Positive inotropic activity in cat heart papillary muscle assessed as increase in contractile force at 1.7 ug/mL measured for 10 mins (reference value: 855 mg); type: functional, Felis catus, Muscle tissue; summary of the method: as §1
Felis catus [13] = species: Felis catus; assay: Positive inotropic activity in cat heart papillary muscle assessed as increase in contractile force up to 10 ug/mL measured for 5 to 30 mins in presence of beta-adrenergic inhibitor sotalol; type: functional, tissue-based
Summary of the method: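 Cat right-ventricular papillary muscle in Krebs–Henseleit at 37 °C, electrically driven at 1/s. Force recorded 5–30 min after compound, in the presence of the β-blocker sotalol at 10 μg/mL. Scored as mg increase in contractile force.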

Canis familiaris [14] = assay: Positive inotropic activity in Beagle dog assessed as increase in left ventricular pressure at 1.25 mg/kg, iv; type: functional, organism-based; parameters: dose 1.25 mg/kg; settings: Canis lupus familiaris, Heart left ventricle
Canis familiaris [15] = assay: Positive inotropic activity in Beagle dog assessed as increase in left ventricular contractile force at 5 mg/kg, iv; type: functional, organism-based; parameters: dose 5 mg/kg; settings: Canis lupus familiaris, Heart left ventricle
Canis familiaris [16] = assay: Positive inotropic activity in Beagle dog assessed as increase in left ventricular contractile force at 1.25 mg/kg, iv measured within 5 mins (reference value: 76 g); type: functional, Canis lupus familiaris, Heart left ventricle
[17] = Positive inotropic activity in cat heart papillary muscle assessed as concentration required to increase contractile force by 500 mg measured for 5 to 30 mins; type: functional, Felis catus, Muscle tissue; summary of the method: as §2
[18] = Positive inotropic activity in cat heart papillary muscle assessed as increase in contractile force at 10 ug/mL measured for 5 to 30 mins; type: functional, Felis catus, Muscle tissue; summary of the method: as §2
Canis familiaris [19] = assay: Toxicity in Beagle dog assessed as increase in heart rate at 1.25 to 5 mg/kg, iv measured within 2 mins; type: organism-based, Canis lupus familiaris; parameters: dose 1.25-5 mg/kg, route intravenous; settings: in vivo

**Q.** Which IC50 [1] does the source give for N=C(NCc1c[nH]c2ccccc12)C(Cl)(Cl)Cl here?
**A.** 45 µM

**Q.** What about the Activity (Felis catus [2]) of the same compound?
**A.** Active

**Q.** And the Activity (Felis catus [3])?
**A.** Active

**Q.** What about the Activity (Canis familiaris [4]) of the same compound?
**A.** Active

**Q.** What about the Activity (Canis familiaris [5]) of the same compound?
**A.** Toxic

**Q.** What about the pKa [6] of the same compound?
**A.** 6

**Q.** What about the Activity (Canis familiaris [7]) of the same compound?
**A.** Non-toxic

**Q.** And the Activity [8]?
**A.** 201 mg

**Q.** What about the IC50 [9] of the same compound?
**A.** 20 µM

**Q.** And the Activity (Canis familiaris [10])?
**A.** Active

**Q.** And the Activity [11]?
**A.** 201 mg

**Q.** What about the Activity [12] of the same compound?
**A.** 1375 mg

**Q.** And the Activity (Felis catus [13])?
**A.** Active

**Q.** What about the Activity (Canis familiaris [14]) of the same compound?
**A.** Active

**Q.** And the Activity (Canis familiaris [15])?
**A.** Active

**Q.** What about the Activity (Canis familiaris [16]) of the same compound?
**A.** 125 g

**Q.** And the Activity [17]?
**A.** 1.27 µg/mL

**Q.** What about the Activity [18] of the same compound?
**A.** >600 mg

**Q.** And the Activity (Canis familiaris [19])?
**A.** Toxic
